In ChEMBL document CHEMBL1121546, “Studies on antimicrobial agents. 1. Synthesis and relation between the antimicrobial activities and certain physicochemical properties of some N'-(pyridinoacetyl) fatty acid hydrazides” (1980):

What was measured:
Proteus mirabilis = experiment: Minimum inhibitory concentration was evaluated in vitro againist Proteus mirabilis MGH-1; type: functional
Outline: (§1)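 Compounds dissolved in water, 50% Me₂SO–water or 100% Me₂SO. They were first screened by disk-plate, and those active at 1000 μg/mL went on to the autotitration method using an automatic diluting device. Bacteria were inoculated into tryptose phosphate broth and incubated at 37 °C for 18-20 h. MIC is the lowest drug level giving complete absence of growth (turbidity).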

Staphylococcus aureus = experiment: Minimum inhibitory concentration was evaluated in vitro againist Staphylococcus aureus Smith.; type: functional; outline: as §1
Trichophyton benhamiae = experiment: Minimum inhibitory concentration was evaluated in vitro againist P. Trichophyton mentagrophytes 9129; type: functional, Arthroderma benhamiae
Outline: (§2)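 Compounds in water, 50% Me₂SO–water or 100% Me₂SO. Disk-plate prescreen, with those active at 1000 μg/mL then titrated by autodilution. Fungi were grown in proteose peptone no. 3 maltose at 23 °C for 3-5 days. MIC was read as the lowest drug level showing no turbidity.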

Proteus vulgaris = experiment: Minimum inhibitory concentration was evaluated in vitro againist Proteus vulgaris 9920; type: functional; outline: as §1
Klebsiella pneumoniae = experiment: Minimum inhibitory concentration was evaluated in vitro againist Klebsiella pneumoniae 39645; type: functional; outline: as §1
Streptococcus pyogenes = experiment: Minimum inhibitory concentration was evaluated in vitro againist P. Streptococcus pyogenes C-203; type: functional; outline: as §1
Candida albicans = experiment: Minimum inhibitory concentration was evaluated in vitro againist P. Candida albicans 10231; type: functional; outline: as §2
Escherichia coli = experiment: Minimum inhibitory concentration was evaluated in vitro againist Escherichia coli Vogel; type: functional; outline: as §1
Pseudomonas aeruginosa = experiment: Minimum inhibitory concentration was evaluated in vitro againist P. Ps. aeruginosa MGH-2; type: functional; outline: as §1
Aspergillus niger = experiment: Minimum inhibitory concentration was evaluated in vitro againist P. As. niger 16404; type: functional; outline: as §2

MIC (Proteus mirabilis) [µM]	MIC (Staphylococcus aureus) [µM]	MIC (Trichophyton benhamiae) [µM]	MIC (Proteus vulgaris) [µM]	MIC (Klebsiella pneumoniae) [µM]	MIC (Streptococcus pyogenes) [µM]	MIC (Candida albicans) [µM]	MIC (Escherichia coli) [µM]	MIC (Pseudomonas aeruginosa) [µM]	MIC (Aspergillus niger) [µM]	SMILES
> 1500	366	1500	> 1500	> 1500	370	730	> 1500	> 1500	1500	CCCCCCCCCC(=O)NNC(=O)C[n+]1ccccc1
> 69	> 34	> 17	> 69	> 69	1.1	> 17	> 69	> 34	> 34	CCCCCCCCCCCCCCCCCC(=O)NNC(=O)C[n+]1ccccc1
1400	85	170	680	680	42	170	340	340	170	CCCCCCCCCCCC(=O)NNC(=O)C[n+]1ccccc1
> 74	4.6	37	> 74	> 74	9.1	18	> 37	> 37	37	CCCCCCCCCCCCCCCC(=O)NNC(=O)C[n+]1ccccc1
> 79	19.6	39	> 79	> 79	9.8	19.6	> 39	> 39	39	CCCCCCCCCCCCCC(=O)NNC(=O)C[n+]1ccccc1
> 1600	> 1600	> 1600	> 1600	> 1600	1600	> 1600	> 1600	> 1600	> 1600	CCCCCCCC(=O)NNC(=O)C[n+]1ccccc1
> 69	> 17	> 17	> 69	> 69	1.1	> 17	> 69	> 34	> 34	CCCCCCCC/C=C\CCCCCCCC(=O)NNC(=O)C[n+]1ccccc1
